Laboratory results reported in ChEMBL document CHEMBL4765448, “Multiple biological active 4-aminopyrazoles containing trifluoromethyl and their 4-nitroso-precursors: Synthesis and evaluation” (Eur J Med Chem, 2020).
Converted amounts (≈) assume the structure as drawn. “And” between values parts separate entries of the source, which are not always exact repeats. Equal values may be shown once. The source made the active and inactive calls. No cut-off for these calls is given here.

Assays:
[1] = Antioxidant activity assessed as trolox equivalent of ABTS radical scavenging activity measured after 1 hr by UV-vis spectrophotometric method; format: functional
Outline: (§1)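 ABTS cation-radical decolorization was read spectrophotometrically as the fall in absorbance after 1 h. Trolox was the reference. TEAC was taken as the ratio of concentration-response slopes, test/Trolox, and IC50 was also derived. Data are mean ± SEM, n = 3.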

[2] = Antioxidant activity assessed as AAPH scavenging activity by measuring residual fluorescence at 10 uM measured at 1 min interval for 30 mins by ORAC fluorescein assay relative to control; format: functional
Outline: (§2)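 ORAC-FL assay with fluorescein as the probe and AAPH as the peroxyl radical generator. The loss of fluorescence over time was followed, and the result is given as % fluorescence restored at 10 and 50 µM. Each value is the mean of two independent experiments.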

[3] = Antioxidant activity assessed as AAPH scavenging activity by measuring residual fluorescence at 50 uM measured at 1 min interval for 30 mins by ORAC fluorescein assay relative to control; format: functional; outline: as §2
[4] = tested on: Rattus norvegicus; test: Antiinflammatory activity in rat model of carrageenan-induced paw edema assessed as inhibition of hind paw swelling at 15 mg/kg, ip measured after 5 hrs; format: functional, organism-based
[5] = Antioxidant activity assessed as ABTS radical scavenging activity measured after 1 hr by UV-vis spectrophotometric method; format: functional; outline: as §1
[6] = tested on: NHDF; test: Cytotoxicity against HDF cells; format: cell-based, Homo sapiens
[7] = tested on: HeLa; test: Cytotoxicity against human HeLa cells; format: functional, cell-based
[8] = tested on: Shigella flexneri; test: Antibacterial activity against Shigella flexneri; format: functional
[9] = tested on: Klebsiella pneumoniae; test: Antibacterial activity against Klebsiella pneumoniae; format: functional
[10] = tested on: Pseudomonas aeruginosa; test: Antibacterial activity against Pseudomonas aeruginosa; format: functional
[11] = tested on: Streptococcus pyogenes; test: Antibacterial activity against Streptococcus pyogenes; format: functional
[12] = tested on: Escherichia coli; test: Antibacterial activity against Escherichia coli; format: functional
[13] = tested on: Proteus vulgaris; test: Antibacterial activity against Proteus vulgaris; format: functional
[14] = tested on: Citrobacter braakii; test: Antibacterial activity against Citrobacter braakii; format: functional
[15] = tested on: Neisseria gonorrhoeae; test: Antibacterial activity against Neisseria gonorrhoeae; format: functional
[16] = tested on: Serratia marcescens; test: Antibacterial activity against Serratia marcescens; format: functional
[17] = tested on: Staphylococcus aureus; test: Antibacterial activity against Staphylococcus aureus; format: functional
[18] = tested on: Rattus norvegicus; test: Antiinflammatory activity in rat model of carrageenan-induced paw edema assessed as inhibition of hind paw swelling at 15 mg/kg, ip measured after 3 hrs relative to control; format: functional
[19] = tested on: Mycobacterium tuberculosis; test: Antitubercular activity against Mycobacterium tuberculosis H37Rv; format: functional
Outline: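 Mycobacterium tuberculosis strain H37Rv; minimum inhibitory concentration (MIC) taken as the lowest level needed to inhibit bacterial growth; isoniazid and pyrazinamide served as reference drugs.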

[20] = tested on: Erythrocyte; test: Antioxidant activity in human erythrocytes assessed as protection against AAPH-induced hemolysis at 400 uM preincubated for 20 mins followed by AAPH addition and measured after 2 hrs by spectrophotometric method relative to control; format: functional; settings: time 140 min, 2.333 h
Outline: (§3)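 Erythrocyte hemolysis assay with AAPH as the free-radical initiator, testing 50 and 400 µM. Results are expressed as relative protection of membranes against oxidative damage, each the mean of two independent experiments.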

[21] = tested on: Rattus norvegicus; test: Analgesic activity in rat assessed as prolongation of latency period at 15 mg/kg, ip measured after 1 hr by hot-plate test relative to control; format: functional
Outline: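 Hot-plate test in rats. Compounds were given by intraperitoneal injection. Latency was read at 1 h and, for some compounds, also at 2 h after dosing. Results are expressed as % prolongation of the latent period versus vehicle-treated control. Significance was given as p-values.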

[22] = tested on: Trichophyton interdigitale; test: Antifungal activity against Trichophyton mentagrophytes var. interdigitale; format: functional
[23] = tested on: Trichophyton rubrum; test: Antifungal activity against Trichophyton rubrum; format: functional
[24] = tested on: Trichophyton violaceum; test: Antifungal activity against Trichophyton violaceum; format: functional
[25] = tested on: Nannizzia gypsea; test: Antifungal activity against Trichophyton gypseum; format: functional
[26] = tested on: Epidermophyton floccosum; test: Antifungal activity against Epidermophyton floccosum; format: functional
[27] = tested on: Candida albicans; test: Antifungal activity against Candida albicans; format: functional
[28] = tested on: Trichophyton tonsurans; test: Antifungal activity against Trichophyton tonsurans; format: functional
[29] = tested on: Microsporum canis; test: Antifungal activity against Microsporum canis; format: functional
[30] = tested on: Erythrocyte; test: Antioxidant activity in human erythrocytes assessed as protection against AAPH-induced hemolysis at 50 uM preincubated for 20 mins followed by AAPH addition and measured after 2 hrs by spectrophotometric method relative to control; format: functional; settings: time 140 min, 2.333 h; outline: as §3
[31] = tested on: Staphylococcus aureus; test: Antibacterial activity against methicillin resistant Staphylococcus aureus; format: functional

Row | Structure (SMILES) | Activity [1] | Activity [4] | MIC [8] | MIC [9] | MIC [10] | MIC [11] | MIC [12] | MIC [13] | MIC [14] | MIC [15] | MIC [16] | MIC [17] | MIC [22] | MIC [23] | MIC [24] | MIC [25] | MIC [26] | MIC [27] | MIC [28] | MIC [29] | further results
1 | Nc1c(C(F)(F)F)n[nH]c1-c1cccs1 | 1.22 equiv and 1.1 equiv | Active |  |  |  |  |  |  |  |  |  |  |  |  |  |  |  |  |  |  | Activity [2]: 52.5% and 52.6%; Activity [3]: 14% and 21.8%
2 | O=C1O[C@H]([C@@H](O)CO)C(O)=C1O [ASCORBIC ACID] |  |  |  |  |  |  |  |  |  |  |  |  |  |  |  |  |  |  |  |  | IC50 [5]: 21.6 µM
3 | COc1cccc2c1C(=O)c1c(O)c3c(c(O)c1C2=O)C[C@@](O)(C(=O)CO)C[C@@H]3O[C@H]1C[C@H](N)[C@H](O)[C@H](C)O1 [DOXORUBICIN] |  |  |  |  |  |  |  |  |  |  |  |  |  |  |  |  |  |  |  |  | IC50 ([6]; Homo sapiens, NHDF, read-out: IC50): 2.72 µM; IC50 ([7]; Homo sapiens, HeLa, read-out: IC50): 4.25 µM
4 | Cn1nc(C(F)(F)F)c(N)c1-c1ccco1 | 0.04 equiv | Active |  |  |  |  |  |  |  |  |  |  |  |  |  |  |  |  |  |  | 
5 | CS(=O)(=O)c1ccc(-n2nc(C(F)(F)F)c(N)c2-c2ccccc2)cc1.Cl | inactive | Active | > 250 µg/mL | > 250 µg/mL | > 250 µg/mL | > 250 µg/mL | > 250 µg/mL | > 250 µg/mL | > 250 µg/mL | 250 µg/mL | > 250 µg/mL | > 250 µg/mL |  |  |  |  |  |  |  |  | IC50 ([6]; nhdf): Not Active; IC50 ([7]; hela): Not Active
6 | Nc1c(C(F)(F)F)n[nH]c1-c1ccccc1 | 0.58 equiv and 1.35 equiv | Active |  |  |  |  |  |  |  |  |  |  |  |  |  |  |  |  |  |  | Activity [7]: Dose-dependent effect; inhibition [18]: inactive; Activity [2]: 63.1% and 59.7%; Activity [3]: 60.2% and 62.8%
7 | NNC(=O)c1ccncc1 [ISONIAZID] |  |  |  |  |  |  |  |  |  |  |  |  |  |  |  |  |  |  |  |  | MIC [19]: 0.15 µg/mL (≈ 1.09 µM)
8 | Cc1ccc(-c2c(N)c(C(F)(F)F)nn2-c2ccc(S(N)(=O)=O)cc2)cc1.Cl |  | Active | > 250 µg/mL | > 250 µg/mL | > 250 µg/mL | > 250 µg/mL | > 250 µg/mL | > 250 µg/mL | > 250 µg/mL | 250 µg/mL | > 250 µg/mL | > 250 µg/mL | 200 µg/mL | 200 µg/mL | > 200 µg/mL | > 200 µg/mL | 200 µg/mL | > 200 µg/mL | > 200 µg/mL | 200 µg/mL | fold change (FC) [20]: 1.17; Activity [21]: inactive; Activity [2]: 14.6%; fold change (FC) [30]: 1.18; Activity [3]: 47.1%
9 | O/N=C1\C(c2ccccc2)=NN(c2ccccc2)C1(O)C(F)(F)F (stereo not drawn) | 0.44 equiv | Active | > 250 µg/mL | > 250 µg/mL | > 250 µg/mL | > 250 µg/mL | > 250 µg/mL | > 250 µg/mL | > 250 µg/mL | 31.2 µg/mL (≈ 93.1 µM) | > 250 µg/mL | 31.2 µg/mL (≈ 93.1 µM) | 100 µg/mL (≈ 298 µM) | 25 µg/mL (≈ 74.6 µM) | 100 µg/mL (≈ 298 µM) | 100 µg/mL (≈ 298 µM) | 100 µg/mL (≈ 298 µM) | 50 µg/mL (≈ 149 µM) | 50 µg/mL (≈ 149 µM) | 100 µg/mL (≈ 298 µM) | IC50 [5]: 48.6 µM; MIC [31]: 31.2 µg/mL (≈ 93.1 µM)
10 | Cn1nc(C(F)(F)F)c(N=O)c1-c1ccco1 | 0.02 equiv | Active | > 500 µg/mL | > 500 µg/mL | > 500 µg/mL |  | > 500 µg/mL | > 500 µg/mL | > 500 µg/mL | 125 µg/mL (≈ 510 µM) | > 500 µg/mL | 15.6 µg/mL (≈ 63.6 µM) | 25 µg/mL (≈ 102 µM) | 12.5 µg/mL (≈ 51 µM) | 6.25 µg/mL (≈ 25.5 µM) | 50 µg/mL (≈ 204 µM) | 12.5 µg/mL (≈ 51 µM) | inactive | 12.5 µg/mL (≈ 51 µM) | 12.5 µg/mL (≈ 51 µM) | MIC [19]: 12.5 µg/mL (≈ 51 µM); MIC [31]: 31.2 µg/mL (≈ 127 µM); Activity [21]: inactive
11 | CS(=O)(=O)c1ccc(-n2nc(C(F)(F)F)c(N=O)c2-c2ccccc2)cc1 |  | Active | > 250 µg/mL | > 250 µg/mL | > 250 µg/mL | > 250 µg/mL | > 250 µg/mL | > 250 µg/mL | > 250 µg/mL | 62.5 µg/mL (≈ 158 µM) | > 250 µg/mL | > 250 µg/mL | 200 µg/mL (≈ 506 µM) | 200 µg/mL (≈ 506 µM) | > 200 µg/mL | 200 µg/mL (≈ 506 µM) | 200 µg/mL (≈ 506 µM) | > 200 µg/mL | > 200 µg/mL | 200 µg/mL (≈ 506 µM) | MIC [31]: 31.2 µg/mL (≈ 78.9 µM)
